“Also recorded” adds a separate entry of the source.
System: Japanese patients with solid tumors
Assay: Phase I dose-escalation study: safety, tolerability, DLT and MTD
Type: in vivo, human
Conditions: for Dose-limiting toxicities (DLTs): cycle 1; for Tolerability: dose level of up to 90 mg
Procedure, shortened: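 Oral test compound (tosylate salt) was given QD on days 1–21 of 28-day cycles in cohorts of 3–6 patients at 60, 90 or 120 mg. Escalation used a modified continual reassessment method (Bayesian logistic regression, escalation with overdose control). DLT window was cycle 1 (28 days). AEs were coded with MedDRA 18.0 and graded by CTCAE v4.0 (Japanese). Analysis covered patients receiving ≥1 dose.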

[1] = Cohort 1 60 mg/d (n = 3), All grades
[2] = Cohort 1 60 mg/d (n = 3), Grade ≥ 3
[3] = Cohort 2 90 mg/d (n = 11), All grades
[4] = Cohort 2 90 mg/d (n = 11), Grade ≥ 3
[5] = Cohort 3 120 mg/d (n = 4), All grades
[6] = Cohort 3 120 mg/d (n = 4), Grade ≥ 3

## CC1(C)CCC2(CC1)N[C@@H](C(=O)N[C@@H]1CC[C@@H](C(N)=O)OC1)[C@H](c1ccnc(Cl)c1F)[C@]21C(=O)Nc2cc(Cl)ccc21 [milademetan, Milademetan]
60 mg/day
  Dose interruptions: 2 n
90 mg/day
  Dose interruptions: 5 n
120 mg/day
  Dose interruptions: 3 n
120 mg/day cohort
  Dose-limiting toxicities (DLTs): three events of platelet count decreased and one nausea; also recorded: Four DLTs were observed in four patients
60-mg and 90-mg cohorts
  Dose-limiting toxicities (DLTs): No DLTs occurred
[1]
  TEAE: Alanine aminotransferase increased: 1 (33.3) n (%)
  TEAE: Anemia: 0 (0.0) n (%)
  TEAE: Aspartate aminotransferase increased: 0 (0.0) n (%)
  TEAE: Constipation: 2 (66.7) n (%)
  TEAE: Decreased appetite: 2 (66.7) n (%)
  TEAE: Diarrhea: 0 (0.0) n (%)
  TEAE: Disease progression: 0 (0.0) n (%)
  TEAE: Fatigue: 2 (66.7) n (%)
  TEAE: Hypoalbuminemia: 1 (33.3) n (%)
  TEAE: Hyponatremia: 0 (0.0) n (%)
  TEAE: Hypophosphataemic rickets: 0 (0.0) n (%)
  TEAE: Jaundice cholestatic: 0 (0.0) n (%)
  TEAE: Lymphangiosis carcinomatosa: 1 (33.3) n (%)
  TEAE: Lymphocyte count decreased: 1 (33.3) n (%)
  TEAE: Nausea: 3 (100.0) n (%)
  TEAE: Neutrophil count decreased: 0 (0.0) n (%)
  TEAE: Platelet count decreased: 0 (0.0) n (%)
  TEAE: Pyrexia: 0 (0.0) n (%)
  TEAE: Sepsis: 0 (0.0) n (%)
  TEAE: Urinary tract infection: 0 (0.0) n (%)
  TEAE: Vomiting: 0 (0.0) n (%)
  TEAE: White blood cell count decreased: 1 (33.3) n (%)
[2]
  TEAE: Alanine aminotransferase increased: 0 (0.0) n (%)
  TEAE: Anemia: 0 (0.0) n (%)
  TEAE: Aspartate aminotransferase increased: 0 (0.0) n (%)
  TEAE: Constipation: 0 (0.0) n (%)
  TEAE: Decreased appetite: 0 (0.0) n (%)
  TEAE: Diarrhea: 0 (0.0) n (%)
  TEAE: Disease progression: 0 (0.0) n (%)
  TEAE: Fatigue: 0 (0.0) n (%)
  TEAE: Hypoalbuminemia: 0 (0.0) n (%)
  TEAE: Hyponatremia: 0 (0.0) n (%)
  TEAE: Hypophosphataemic rickets: 0 (0.0) n (%)
  TEAE: Jaundice cholestatic: 0 (0.0) n (%)
  TEAE: Lymphangiosis carcinomatosa: 1 (33.3) n (%)
  TEAE: Lymphocyte count decreased: 0 (0.0) n (%)
  TEAE: Nausea: 0 (0.0) n (%)
  TEAE: Neutrophil count decreased: 0 (0.0) n (%)
  TEAE: Platelet count decreased: 0 (0.0) n (%)
  TEAE: Pyrexia: 0 (0.0) n (%)
  TEAE: Sepsis: 0 (0.0) n (%)
  TEAE: Urinary tract infection: 0 (0.0) n (%)
  TEAE: Vomiting: 0 (0.0) n (%)
  TEAE: White blood cell count decreased: 0 (0.0) n (%)
[3]
  TEAE: Alanine aminotransferase increased: 1 (9.1) n (%)
  TEAE: Anemia: 7 (63.6) n (%)
  TEAE: Aspartate aminotransferase increased: 2 (18.2) n (%)
  TEAE: Constipation: 2 (18.2) n (%)
  TEAE: Decreased appetite: 6 (54.5) n (%)
  TEAE: Diarrhea: 3 (27.3) n (%)
  TEAE: Disease progression: 0 (0.0) n (%)
  TEAE: Fatigue: 6 (54.5) n (%)
  TEAE: Hypoalbuminemia: 6 (54.5) n (%)
  TEAE: Hyponatremia: 3 (27.3) n (%)
  TEAE: Hypophosphataemic rickets: 1 (9.1) n (%)
  TEAE: Jaundice cholestatic: 1 (9.1) n (%)
  TEAE: Lymphangiosis carcinomatosa: 0 (0.0) n (%)
  TEAE: Lymphocyte count decreased: 1 (9.1) n (%)
  TEAE: Nausea: 7 (63.6) n (%)
  TEAE: Neutrophil count decreased: 3 (27.3) n (%)
  TEAE: Platelet count decreased: 8 (72.7) n (%)
  TEAE: Pyrexia: 3 (27.3) n (%)
  TEAE: Sepsis: 0 (0.0) n (%)
  TEAE: Urinary tract infection: 1 (9.1) n (%)
  TEAE: Vomiting: 3 (27.3) n (%)
  TEAE: White blood cell count decreased: 6 (54.5) n (%)
[4]
  TEAE: Alanine aminotransferase increased: 1 (9.1) n (%)
  TEAE: Anemia: 3 (27.3) n (%)
  TEAE: Aspartate aminotransferase increased: 0 (0.0) n (%)
  TEAE: Constipation: 0 (0.0) n (%)
  TEAE: Decreased appetite: 0 (0.0) n (%)
  TEAE: Diarrhea: 0 (0.0) n (%)
  TEAE: Disease progression: 0 (0.0) n (%)
  TEAE: Fatigue: 0 (0.0) n (%)
  TEAE: Hypoalbuminemia: 0 (0.0) n (%)
  TEAE: Hyponatremia: 1 (9.1) n (%)
  TEAE: Hypophosphataemic rickets: 1 (9.1) n (%)
  TEAE: Jaundice cholestatic: 1 (9.1) n (%)
  TEAE: Lymphangiosis carcinomatosa: 0 (0.0) n (%)
  TEAE: Lymphocyte count decreased: 0 (0.0) n (%)
  TEAE: Nausea: 0 (0.0) n (%)
  TEAE: Neutrophil count decreased: 0 (0.0) n (%)
  TEAE: Platelet count decreased: 1 (9.1) n (%)
  TEAE: Pyrexia: 0 (0.0) n (%)
  TEAE: Sepsis: 0 (0.0) n (%)
  TEAE: Urinary tract infection: 1 (9.1) n (%)
  TEAE: Vomiting: 0 (0.0) n (%)
  TEAE: White blood cell count decreased: 0 (0.0) n (%)
[5]
  TEAE: Alanine aminotransferase increased: 2 (50.0) n (%)
  TEAE: Anemia: 2 (50.0) n (%)
  TEAE: Aspartate aminotransferase increased: 2 (50.0) n (%)
  TEAE: Constipation: 1 (25.0) n (%)
  TEAE: Decreased appetite: 3 (75.0) n (%)
  TEAE: Diarrhea: 2 (50.0) n (%)
  TEAE: Disease progression: 1 (25.0) n (%)
  TEAE: Fatigue: 1 (25.0) n (%)
  TEAE: Hypoalbuminemia: 1 (25.0) n (%)
  TEAE: Hyponatremia: 2 (50.0) n (%)
  TEAE: Hypophosphataemic rickets: 0 (0.0) n (%)
  TEAE: Jaundice cholestatic: 0 (0.0) n (%)
  TEAE: Lymphangiosis carcinomatosa: 0 (0.0) n (%)
  TEAE: Lymphocyte count decreased: 2 (50.0) n (%)
  TEAE: Nausea: 3 (75.0) n (%)
  TEAE: Neutrophil count decreased: 2 (50.0) n (%)
  TEAE: Platelet count decreased: 3 (75.0) n (%)
  TEAE: Pyrexia: 1 (25.0) n (%)
  TEAE: Sepsis: 1 (25.0) n (%)
  TEAE: Urinary tract infection: 0 (0.0) n (%)
  TEAE: Vomiting: 2 (50.0) n (%)
  TEAE: White blood cell count decreased: 2 (50.0) n (%)
[6]
  TEAE: Alanine aminotransferase increased: 1 (25.0) n (%)
  TEAE: Anemia: 0 (0.0) n (%)
  TEAE: Aspartate aminotransferase increased: 1 (25.0) n (%)
  TEAE: Constipation: 0 (0.0) n (%)
  TEAE: Decreased appetite: 0 (0.0) n (%)
  TEAE: Diarrhea: 0 (0.0) n (%)
  TEAE: Disease progression: 1 (25.0) n (%)
  TEAE: Fatigue: 0 (0.0) n (%)
  TEAE: Hypoalbuminemia: 0 (0.0) n (%)
  TEAE: Hyponatremia: 1 (25.0) n (%)
  TEAE: Hypophosphataemic rickets: 0 (0.0) n (%)
  TEAE: Jaundice cholestatic: 0 (0.0) n (%)
  TEAE: Lymphangiosis carcinomatosa: 0 (0.0) n (%)
  TEAE: Lymphocyte count decreased: 1 (25.0) n (%)
  TEAE: Nausea: 0 (0.0) n (%)
  TEAE: Neutrophil count decreased: 1 (25.0) n (%)
  TEAE: Platelet count decreased: 3 (75.0) n (%)
  TEAE: Pyrexia: 0 (0.0) n (%)
  TEAE: Sepsis: 1 (25.0) n (%)
  TEAE: Urinary tract infection: 0 (0.0) n (%)
  TEAE: Vomiting: 0 (0.0) n (%)
  TEAE: White blood cell count decreased: 1 (25.0) n (%)
Total (n = 18), All grades
  TEAE: Alanine aminotransferase increased: 4 (22.2) n (%)
  TEAE: Anemia: 9 (50.0) n (%)
  TEAE: Aspartate aminotransferase increased: 4 (22.2) n (%)
  TEAE: Constipation: 5 (27.8) n (%)
  TEAE: Decreased appetite: 11 (61.1) n (%)
  TEAE: Diarrhea: 5 (27.8) n (%)
  TEAE: Disease progression: 1 (5.6) n (%)
  TEAE: Fatigue: 9 (50.0) n (%)
  TEAE: Hypoalbuminemia: 8 (44.4) n (%)
  TEAE: Hyponatremia: 5 (27.8) n (%)
  TEAE: Hypophosphataemic rickets: 1 (5.6) n (%)
  TEAE: Jaundice cholestatic: 1 (5.6) n (%)
  TEAE: Lymphangiosis carcinomatosa: 1 (5.6) n (%)
  TEAE: Lymphocyte count decreased: 4 (22.2) n (%)
  TEAE: Nausea: 13 (72.2) n (%)
  TEAE: Neutrophil count decreased: 5 (27.8) n (%)
  TEAE: Platelet count decreased: 11 (61.1) n (%)
  TEAE: Pyrexia: 4 (22.2) n (%)
  TEAE: Sepsis: 1 (5.6) n (%)
  TEAE: Urinary tract infection: 1 (5.6) n (%)
  TEAE: Vomiting: 5 (27.8) n (%)
  TEAE: White blood cell count decreased: 9 (50.0) n (%)
Total (n = 18), Grade ≥ 3
  TEAE: Alanine aminotransferase increased: 2 (11.1) n (%)
  TEAE: Anemia: 3 (16.7) n (%)
  TEAE: Aspartate aminotransferase increased: 1 (5.6) n (%)
  TEAE: Constipation: 0 (0.0) n (%)
  TEAE: Decreased appetite: 0 (0.0) n (%)
  TEAE: Diarrhea: 0 (0.0) n (%)
  TEAE: Disease progression: 1 (5.6) n (%)
  TEAE: Fatigue: 0 (0.0) n (%)
  TEAE: Hypoalbuminemia: 0 (0.0) n (%)
  TEAE: Hyponatremia: 2 (11.1) n (%)
  TEAE: Hypophosphataemic rickets: 1 (5.6) n (%)
  TEAE: Jaundice cholestatic: 1 (5.6) n (%)
  TEAE: Lymphangiosis carcinomatosa: 1 (5.6) n (%)
  TEAE: Lymphocyte count decreased: 1 (5.6) n (%)
  TEAE: Nausea: 0 (0.0) n (%)
  TEAE: Neutrophil count decreased: 1 (5.6) n (%)
  TEAE: Platelet count decreased: 4 (22.2) n (%)
  TEAE: Pyrexia: 0 (0.0) n (%)
  TEAE: Sepsis: 1 (5.6) n (%)
  TEAE: Urinary tract infection: 1 (5.6) n (%)
  TEAE: Vomiting: 0 (0.0) n (%)
  TEAE: White blood cell count decreased: 1 (5.6) n (%)
All 18 patients
  Drug-related TEAE: anemia, frequency: 38.9%
  Grade ≥ 3 TEAE: ALT increased: 2 n
  Grade ≥ 3 TEAE: anemia: 3 n
  Grade ≥ 3 TEAE: hyponatremia: 2 n
  Grade ≥ 3 TEAE: platelet count decreased: 4 n
All 18 patients, all grades
  TEAE: anemia, frequency: 50.0%
  TEAE: decreased appetite, frequency: 61.1%
  TEAE: fatigue, frequency: 50.0%
  TEAE: nausea, frequency: 72.2%
  TEAE: platelet count decreased, frequency: 61.1%
  TEAE: white blood cell count decreased, frequency: 50.0%
All cohorts
  Dose interruption because of decreased appetite: 2 n
  Dose interruption because of nausea: 6 n
  Dose interruption because of platelet count decreased: 4 n
  Dose interruptions: ten patients
  Dose reduction due to TEAEs: No patients required a dose reduction
Days 1 to 21 of a 28-day cycle
  Maximum tolerated dose (MTD): 90 mg/day
once-daily 21/28-day schedule
  Tolerability: well tolerated
  Maximum tolerated dose (MTD): 90 mg
  Recommended dose for phase II: 90 mg
once-daily 21/28-day schedule, listed as Milademetan
  Tolerability: generally safe and well tolerated
Four at 90 mg, one at 60 mg, one at 120 mg, eight serious TEAEs
  Patients who developed serious TEAEs: Six patients
hematology, blood chemistry, coagulation, urinalysis, vital signs, ECG
  Changes in laboratory parameters (other than platelet count decreased), vital signs, electrocardiogram: no clinically relevant changes
Of 18 patients
  Patients with at least one drug-related TEAE: 18 patients
One in 90-mg cohort, two in 120-mg cohort
  Withdrawal from the study because of TEAEs: Three patients withdrew
Six out of 18 patients
  Serious TEAEs, percentage of patients: 33.3%
